Results as given in paper PMC7416082 (Journal of Inorganic Biochemistry, 2020).

Assays:
CT DNA = CT DNA binding studies by cyclic voltammetry; set-up: species or system calf; conditions: for Epa(f), anodic potential / Epc(f), cathodic potential / Epa(b), anodic potential / Epc(b), cathodic potential: Co(II)/Co(I) couple, DMSO/buffer; for Epa(f), anodic potential / Epc(f), cathodic potential: absence of CT DNA; for Epa(b), anodic potential / Epc(b), cathodic potential: presence of CT DNA; for Kr/Kox, ratio of equilibrium DNA-binding constants of reduced and oxidized form: Eq. S3; for ΔEpa = Epa(b) − Epa(f) / ΔEpc = Epc(b) − Epc(f): shift upon addition of CT DNA
CT DNA-EB conjugate = experiment: EB-displacement studies; assay type: binding, calf; conditions: for quenching constant kq (EB-DNA): τo = 23 ns
Method in brief: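 CT DNA pre-bound with ethidium bromide in citrate/NaCl buffer, pH 7.0, at room temperature. Test compound was added from a DMSO stock (≤5% v/v DMSO final), and the decrease in EB-DNA emission at 592 nm was monitored. KSV was obtained by Stern-Volmer analysis. kq was calculated from KSV using a literature EB-DNA lifetime τo = 23 ns.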

[1] = target: T1, bovine serum albumin (BSA) (Bos taurus, UniProt P02769); experiment: BSA tryptophan fluorescence quenching; assay type: binding; conditions: for K(BSA), SA-binding constant: Scatchard equation; for % relative fluorescence intensity (I/Io, %) of BSA remaining: λem 345 nm, % of the initial BSA fluorescence; for kq(BSA), SA-quenching constant: τo = 10^−8 s
T1 sequence (P02769 25-607): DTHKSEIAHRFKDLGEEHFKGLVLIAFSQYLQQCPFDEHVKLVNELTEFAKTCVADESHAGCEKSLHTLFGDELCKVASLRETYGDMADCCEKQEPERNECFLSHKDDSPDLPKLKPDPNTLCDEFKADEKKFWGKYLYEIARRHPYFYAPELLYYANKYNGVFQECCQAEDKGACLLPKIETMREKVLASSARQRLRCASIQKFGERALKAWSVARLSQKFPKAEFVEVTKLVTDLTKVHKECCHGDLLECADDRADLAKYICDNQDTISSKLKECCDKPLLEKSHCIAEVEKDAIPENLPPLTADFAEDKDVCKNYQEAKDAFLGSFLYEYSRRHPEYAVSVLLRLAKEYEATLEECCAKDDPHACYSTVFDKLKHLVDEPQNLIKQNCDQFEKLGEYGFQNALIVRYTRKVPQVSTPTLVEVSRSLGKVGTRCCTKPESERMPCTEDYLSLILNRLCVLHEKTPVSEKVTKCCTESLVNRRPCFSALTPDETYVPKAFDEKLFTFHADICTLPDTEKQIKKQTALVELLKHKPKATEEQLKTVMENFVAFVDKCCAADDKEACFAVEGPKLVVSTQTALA

[2] = target: T2, human serum albumin (HSA) (Homo sapiens, UniProt P02768); experiment: HSA tryptophan fluorescence quenching; assay type: binding; conditions: for K(HSA), SA-binding constant: Scatchard equation; for % relative fluorescence intensity (I/Io, %) of HSA remaining: λem 340 nm, % of the initial HSA fluorescence; for kq(HSA), SA-quenching constant: τo = 10^−8 s
T2 sequence (P02768 25-609): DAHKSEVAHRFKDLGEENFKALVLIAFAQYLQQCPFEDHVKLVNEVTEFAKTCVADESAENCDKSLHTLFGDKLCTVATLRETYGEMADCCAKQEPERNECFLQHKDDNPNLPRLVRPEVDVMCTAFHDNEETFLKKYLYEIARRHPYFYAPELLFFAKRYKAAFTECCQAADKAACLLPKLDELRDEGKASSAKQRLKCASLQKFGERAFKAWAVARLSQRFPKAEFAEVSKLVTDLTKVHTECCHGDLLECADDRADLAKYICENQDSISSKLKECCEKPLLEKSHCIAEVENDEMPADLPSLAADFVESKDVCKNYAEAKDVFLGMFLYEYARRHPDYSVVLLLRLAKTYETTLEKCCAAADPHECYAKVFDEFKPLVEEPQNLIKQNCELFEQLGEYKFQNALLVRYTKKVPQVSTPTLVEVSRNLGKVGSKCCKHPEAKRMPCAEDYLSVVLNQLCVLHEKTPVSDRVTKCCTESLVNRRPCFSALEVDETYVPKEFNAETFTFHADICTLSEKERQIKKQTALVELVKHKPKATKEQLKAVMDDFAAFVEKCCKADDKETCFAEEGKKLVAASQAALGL

[3] = target: T1, bovine serum albumin (BSA); experiment: BSA competitive studies with site-markers warfarin and ibuprofen; assay type: binding; conditions: for BSA-binding constant K, marker: ibuprofen: presence of ibuprofen; for BSA-binding constant K, marker: warfarin: presence of warfarin; for BSA binding site from competition with site-markers: change of K(BSA) with warfarin / ibuprofen
[4] = target: T2, human serum albumin (HSA); experiment: HSA competitive studies with site-markers warfarin and ibuprofen; assay type: binding; conditions: for HSA-binding constant K, marker: ibuprofen: presence of ibuprofen; for HSA-binding constant K, marker: warfarin: presence of warfarin
[5] = Solubility and stability of the isolated complexes; assay type: physicochemical

Substance	Epa(f), anodic potential (CT DNA) [mV]	Epc(f), cathodic potential (CT DNA) [mV]	Epa(b), anodic potential (CT DNA) [mV]	Epc(b), cathodic potential (CT DNA) [mV]	Kr/Kox, ratio of equilibrium DNA-binding constants of reduced and oxidized form (CT DNA)	ΔEpa = Epa(b) − Epa(f) (CT DNA)	ΔEpc = Epc(b) − Epc(f) (CT DNA)	Stern-Volmer constant KSV (EB-DNA) (CT DNA-EB conjugate)	quenching constant kq (EB-DNA) (CT DNA-EB conjugate)	K(BSA), SA-binding constant [1]	% relative fluorescence intensity (I/Io, %) of BSA remaining [1] [%]	kq(BSA), SA-quenching constant [1]	K(HSA), SA-binding constant [2]	% relative fluorescence intensity (I/Io, %) of HSA remaining [2] [%]	kq(HSA), SA-quenching constant [2]	BSA-binding constant K, no marker [3]	BSA-binding constant K, marker: ibuprofen [3]	BSA-binding constant K, marker: warfarin [3]	HSA-binding constant K, no marker [4]	HSA-binding constant K, marker: ibuprofen [4]	further results
[Co(indo-O)2(H2O)2(μ-Cl)]n·n(MeOH·H2O) [complex 1]	−495	−690	−480	−700	1.04	+15 mV	−10 mV	1.39(±0.05) × 10^5 M^−1	6.03(±0.23) × 10^12 M^−1 s^−1	3.72(±0.12) × 10^5 M^−1	33.5	1.04(±0.07) × 10^13 M^−1 s^−1	7.06(±0.31) × 10^5 M^−1	28.8	9.01(±0.28) × 10^12 M^−1 s^−1	3.72(±0.12) × 10^5 M^−1	1.56(±0.08) × 10^5 M^−1	4.50(±0.24) × 10^5 M^−1	7.06(±0.31) × 10^5 M^−1	2.72(±0.10) × 10^5 M^−1	BSA binding site from competition with site-markers [3]: preference for the Sudlow's site 2 in subdomain IIIA; HSA-binding constant K, marker: warfarin [4]: 4.18(±0.11) × 10^5 M^−1; Solubility [5]: soluble in DMSO and DMF
[Co(indo-O,O′)2(phen)] [complex 4]	−440	−720	−500	−680	0.84	−60 mV	+40 mV	1.76(±0.04) × 10^5 M^−1	7.65(±0.17) × 10^12 M^−1 s^−1	4.27(±0.22) × 10^5 M^−1	26.5	1.37(±0.06) × 10^13 M^−1 s^−1	7.37(±0.35) × 10^5 M^−1	21.2	1.83(±0.12) × 10^13 M^−1 s^−1	4.27(±0.22) × 10^5 M^−1	1.19(±0.05) × 10^5 M^−1	2.23(±0.08) × 10^5 M^−1	1.20(±0.05) × 10^6 M^−1	3.42(±0.11) × 10^5 M^−1	HSA-binding constant K, marker: warfarin [4]: 5.72(±0.18) × 10^5 M^−1; HSA binding site from competition with site-markers ([4]; change of K(HSA) with warfarin / ibuprofen): evident preference for the Sudlow's site 2 in subdomain IIIA; Solubility [5]: soluble in DMSO and DMF
[Co2(μ-indo-O,O′)2(indo-O)2(bipy)2(μ-H2O)]·3.3MeOH [complex 2]	−475	−712	−520	−675	0.93	−45 mV	+37 mV	1.63(±0.05) × 10^5 M^−1	7.07(±0.20) × 10^12 M^−1 s^−1	6.77(±0.26) × 10^5 M^−1	7.2	7.14(±0.12) × 10^13 M^−1 s^−1	1.20(±0.05) × 10^6 M^−1	5.1	8.49(±0.25) × 10^13 M^−1 s^−1	6.77(±0.26) × 10^5 M^−1	3.50(±0.13) × 10^5 M^−1	5.48(±0.13) × 10^5 M^−1	8.82(±0.30) × 10^5 M^−1	1.41(±0.09) × 10^5 M^−1	BSA binding site from competition with site-markers [3]: preference for the Sudlow's site 2 in subdomain IIIA; HSA-binding constant K, marker: warfarin [4]: 4.62(±0.16) × 10^5 M^−1; Solubility [5]: soluble in DMSO and DMF
